NR2E3 ag-1 = human photoreceptor-specific nuclear receptor agonism | CHO-S Gal4-NCOR/VP16-NR2E3 two-hybrid, luciferase | inhibition of corepressor binding, % at 3.98 µM | 360,000 compounds, 0.35% hits;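 active = inhibition above the mean of all tested compounds plus 3 SD, cut at about 70% in these data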;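 also: 0% = DMSO with NR2E3 transfected cells and 100% = cells lacking NR2E3 construct; higher means lower luciferase signal from less NR2E3 corepressor binding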
PG9 Ab binder = small molecules binding HIV-1 gp120 antibody PG9; TR-FRET gp120-PG9 antibody binding; 360,000 compounds, 0.43% hits; inhibition, % at 6.7 µM; in the data active = inhibition above about 8.5%
MT1-MMP act inh = inhibitors of human MT1-MMP activation | P50281 | AID 651647 | 360,000 compounds, 0.061% hits | GFP/RFP ratio change, % at 20 µM | HT1080 RFP-PRO-GFP cells, GFP/RFP ratio fluorescence, overnight; percent of plate control window, DMSO zero;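 active = GFP/RFP ratio change of at least 30% with cell ATP level not reduced by more than half and red fluorescence within 50% of control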
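Assay system: HT1080 cells carrying an RFP-PRO-GFP reporter | Dosing: Single dose of 20 µM compound, 1% DMSO final | Incubation: Cells overnight before dosing, compound overnight, 37 °C, 5% CO2 | Evaluation: GFP/RFP fluorescence ratio | Control set: DMSO and RFP-L50D-GFP cell wells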
NR2E3 ag-2 = NR2E3 (human) agonism; GST-NR2E3/biotin-RetCOR TR-FRET, 1536-well; Q9Y5X4; inhibition of corepressor binding, % at 4.78 µM; 320,000 compounds, 0.12% hits;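 active = percent inhibition above the cutoff of mean plus 3 SD of all tested compounds, set per screening campaign, cut at about 20% in these data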;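 also: 0% = DMSO wells and 100% = biotin wells as full block of FRET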
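Material: NR2E3–RetCOR corepressor complex / Amount: 1.35 nM GST-NR2E3 / Medium: Tris pH 7.5 / Compound: single nominal compound dose of 4.8 µM / Incubation: 5 h at 4 °C / Technique: TR-FRET, Eu(K)-anti-GST donor, streptavidin-D2 acceptor, ex 340, em 617/671 nm / Read-out basis: percent loss of FRET ratio relative to control wells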
NR1D1 modulator = modulators of human Rev-erb alpha DNA binding; Rev-erbα–FITC-DNA binding, fluorescence polarization, 90 min; activity, % at 10 µM; 370,000 compounds, 0.79% hits;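 active = activity above about 14%, limit read from the data; passing the limit was not always enough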;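 also: 0% = DMSO wells with 35 nM protein and 100% = DMSO wells with 750 nM protein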
Target sequence (P20393 whole entry, looked up): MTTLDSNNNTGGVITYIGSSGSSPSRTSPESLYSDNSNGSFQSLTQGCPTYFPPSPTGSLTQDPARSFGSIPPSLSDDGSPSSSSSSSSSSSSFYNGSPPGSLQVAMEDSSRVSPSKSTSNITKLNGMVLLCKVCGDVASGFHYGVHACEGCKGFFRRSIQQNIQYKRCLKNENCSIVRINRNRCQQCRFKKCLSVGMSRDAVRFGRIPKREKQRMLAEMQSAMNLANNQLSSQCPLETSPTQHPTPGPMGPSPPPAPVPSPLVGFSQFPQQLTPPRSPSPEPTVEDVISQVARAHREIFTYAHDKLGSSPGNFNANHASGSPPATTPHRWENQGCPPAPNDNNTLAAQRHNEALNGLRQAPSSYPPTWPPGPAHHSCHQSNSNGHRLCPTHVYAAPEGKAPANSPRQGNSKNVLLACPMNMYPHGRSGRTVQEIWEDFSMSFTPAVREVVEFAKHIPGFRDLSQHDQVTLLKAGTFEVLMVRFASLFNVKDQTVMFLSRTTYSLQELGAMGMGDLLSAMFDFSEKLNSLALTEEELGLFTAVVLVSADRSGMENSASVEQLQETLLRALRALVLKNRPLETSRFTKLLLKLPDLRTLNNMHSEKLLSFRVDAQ
SKN-1 block = C. elegans SKN-1 inhibition. C. elegans VP596 Pgst-4::GFP/RFP ratio, acrylamide-induced, 24 h. inhibition, % at 21.8 µM. 360,000 compounds, 0.49% hits;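 active = interference check ratio from 0.5 to 1.5 plus GFP to RFP signal ratio inhibition reaching or exceeding a fixed threshold, cut at about 30% in these data, passing the limit was not always enough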
Numbers without * were called inactive; . = no result shown. A selection: hits, their analogues and other compounds. The true share with any hit is near 1.9%.

SMILES	NR2E3 ag-1	PG9 Ab binder	MT1-MMP act inh	NR2E3 ag-2	NR1D1 modulator	SKN-1 block
COc1ccc(C2CC(c3ccccc3)=NN2S(=O)(=O)c2ccc(C)cc2)c(OC)c1 (stereo not given)	-14	-1	-5	-3	-2	52*
N#CC(C#N)=C(N)/C(C#N)=C/c1cc(O)c(O)c(O)c1	-15	-14	-18	11	9	93*
COc1cc2ccccc2cc1C(=O)Nc1nccs1	-195	0	-5	4	3	58*
CN(N=Cc1ccc([N+](=O)[O-])cc1)c1ccccn1	-125	1	-2	.	-3	48*
Cc1ccc(NC(=O)OCCN(C)C(=O)Nc2ccc(C)cc2C)c(C)c1	.	1	.	.	8	.
Fc1ccccc1COc1cccc(/C=N/n2cnnc2)c1	-52	-1	4	-2	-3	24
O=C(O)c1cccc(NS(=O)(=O)c2ccc(C3CCCCC3)cc2)c1	-26	.	1	6	.	8
O=C(NCc1ccc(Cl)cc1)C1CCN(c2nnc(N3CCCC3=O)s2)CC1	-17	0	2	5	-1	37*
O=C1c2cccnc2C(=O)N1Cc1ccccc1	0	2	1	4	4	-2
N/C(=N\OC(=O)CSc1ccccc1)c1ccc([N+](=O)[O-])cc1	-134	-2	1	2	-5	54*
CCC(NC(=O)CN1CCN(c2cccc(OC)c2)CC1)c1ccccc1 (stereo not given)	.	.	.	.	-2	.
COC(=O)C1=C(CN2CCSCC2)NC(=O)NC1c1cc(C)ccc1C (stereo not given)	7	-3	1	-2	-5	37*
C/C(=N\OCc1ccc(C#N)cc1)c1cc2ccccc2o1	-38	-2	5	2	3	54*
Cc1sccc1C1C(C#N)=C(N)SC(N)=C1C#N	.	.	.	36*	.	.
O=C(C(=O)N1CCC(CNS(=O)(=O)c2ccc3ccccc3c2)CC1)c1cc2ccccc2o1	.	0	.	.	2	.
Clc1ccc(-c2cn3cccnc3n2)cc1Cl	-68	0	45	2	-2	42*
O=C(CCc1nc(-c2ccccc2F)no1)NCCc1ccccc1F	.	.	.	.	4	.
c1csc(-c2cn3ccc4ccccc4c3n2)c1	-84	0	1	-2	-2	39*
Nc1c(S(=O)(=O)O)cc(NC(=O)c2ccccc2)c2c1C(=O)c1ccccc1C2=O	-7	.	57*	-11	.	33
CCC(=O)N1c2ccc(S(=O)(=O)CCC(=O)NCc3cccs3)cc2CC1C (stereo not given)	-14	-1	1	2	1	43*
Fc1ccc(-c2nnc(-c3ccc(Cl)cc3Cl)o2)cc1	-91	5	-4	5	12	48*
CN1/C(=C\C(=O)Nc2cccc(Cl)c2)C(C)(C)c2ccccc21	-1	1	8	4	3	50*
c1ccc(CSc2nnc(-c3ccco3)o2)cc1	-57	-1	1	3	4	10
COc1cccc(-c2cnc(C(O)c3c(C)cc(C)cc3C)[nH]2)c1 (stereo not given)	10	-1	4	.	-1	6
O=C(NCc1ccncc1)Nc1ccc2c(c1)OCO2	-7	-1	-4	2	-4	-4
CCN(CC)CCOC(=O)c1ccc(NC(=O)CCCN2C(=O)/C(=C\c3cccs3)SC2=S)cc1	3	-5	0	0	7	39*
CC(C)(C)c1ccc(C(=O)NC(=S)N2CCCCCC2)cc1	18	0	4	-4	3	1
CCN1C(=S)SC(=O)C1=C1C=C(C)N(Cc2ccco2)C(C)=C1	-123	-9	-108	-3	-1	-2
